Test results: ChEMBL document CHEMBL1124553, “Brain-specific chemical delivery systems for beta-lactam antibiotics. In vitro and in vivo studies of some dihydropyridine and dihydroisoquinoline derivatives of benzylpenicillin in rats” (J Med Chem, 1989)

Assays:
[1] = system: Rattus norvegicus; assay: Concentration of compound in rat kidney after intravenous injection of 20 mg/kg benzyl-penicillin after 5 min; assay type: functional, organism-based; set-up: dose 20 mg/kg
How it was run: (§1)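 Male Sprague-Dawley rats (200-250 g), conscious, received 60 µmol/kg (equimolar to 20 mg/kg benzylpenicillin) by tail-vein injection. Benzylpenicillin K was given in water/ethanol/propylene glycol, and the delivery systems in ethanol:propylene glycol 7:3, at 20 mg/mL. Rats were decapitated at set times (4-6 per point), with trunk blood heparinized and brain, kidney, liver and lung frozen. Benzylpenicillin was measured by disk microbioassay (Bacillus subtilis ATCC 6633) after >5-volume sterile-water dilution or homogenization, against matrix calibration curves; assay limit 0.05 µg/mL.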

[2] = system: Rattus norvegicus; assay: Concentration of compound in rat lung after intravenous injection of 20 mg/kg benzyl-penicillin after 20 min; assay type: functional, organism-based; set-up: dose 20 mg/kg; how it was run: as §1
[3] = system: Rattus norvegicus; assay: Concentration of compound in rat brain after intravenous injection of 20 mg/kg benzyl-penicillin after 1 min; assay type: functional, organism-based; set-up: dose 20 mg/kg; how it was run: as §1
[4] = system: Rattus norvegicus; assay: Concentration of compound in rat lung after intravenous injection of 20 mg/kg benzyl-penicillin after 1 min; assay type: functional, organism-based; set-up: dose 20 mg/kg; how it was run: as §1
[5] = system: Rattus norvegicus; assay: Concentration of compound in rat liver after intravenous injection of 20 mg/kg benzyl-penicillin after 10 min; assay type: functional, organism-based; set-up: dose 20 mg/kg; how it was run: as §1
[6] = system: Rattus norvegicus; assay: Concentration of compound in rat liver after intravenous injection of 20 mg/kg benzyl-penicillin after 40 min; assay type: functional, organism-based; set-up: dose 20 mg/kg; how it was run: as §1
[7] = system: Rattus norvegicus; assay: Concentration of compound in rat liver after intravenous injection of 20 mg/kg benzyl-penicillin after 20 min; assay type: functional, organism-based; set-up: dose 20 mg/kg; how it was run: as §1
[8] = system: Rattus norvegicus; assay: Concentration of compound in rat brain after intravenous injection of 20 mg/kg benzyl-penicillin after 60 min; assay type: functional, organism-based; set-up: dose 20 mg/kg; how it was run: as §1
[9] = Half-life for disappearance of compound from rabbit 10% brain homogenate; assay type: ADME, Oryctolagus cuniculus
How it was run: (§2)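 Freshly collected whole blood, or 10% w/v brain homogenate in pH 7.4 phosphate buffer (ionic strength 0.15), was prewarmed to 37 °C. Compound was spiked from an 8 mM DMSO stock to 40 µM final. Timed samples were quenched in 8% DMSO/acetonitrile, centrifuged, filtered and analyzed by reversed-phase C8 HPLC with UV detection. K came from linear regression of log peak height versus time, with t1/2 derived from it. Values are mean ± SE of three determinations in different animal samples.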

[10] = system: Rattus norvegicus; assay: Concentration of compound in rat lung after intravenous injection of 20 mg/kg benzyl-penicillin after 10 min; assay type: functional, organism-based; set-up: dose 20 mg/kg; how it was run: as §1
[11] = organism: Oryctolagus cuniculus; assay: Pseudo first-order rate constant (K) for disappearance of compound from rabbit 10% brain homogenate; assay type: ADME
How it was run: (§3)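 Freshly collected whole blood (rat trunk blood; rabbit) or 10% w/v brain homogenate made in pH 7.4 phosphate buffer (μ = 0.15), prewarmed to 37 °C. Compound added from 8 mM DMSO stock to a final 40 μM. Timed 0.3 mL samples were quenched in 8% DMSO/acetonitrile, centrifuged, filtered and analysed by reversed-phase C8 HPLC-UV. K came from linear regression of log peak height versus time; n=3 animal samples.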

[12] = Half-life for disappearance of compound from rat 10% brain homogenate; assay type: ADME; how it was run: as §2
[13] = organism: Rattus norvegicus; assay: Half-life for disappearance of compound from rat whole blood; Compound was unstable; assay type: ADME, organism-based; conditions: in vitro; how it was run: as §2
[14] = system: Rattus norvegicus; assay: Concentration of compound in rat blood after intravenous injection of 20 mg/kg benzyl-penicillin after 10 min; assay type: functional, organism-based; set-up: dose 20 mg/kg; how it was run: as §1
[15] = system: Rattus norvegicus; assay: Concentration of compound in rat brain after intravenous injection of 20 mg/kg benzyl-penicillin after 3 min; assay type: functional, organism-based; set-up: dose 20 mg/kg; how it was run: as §1
[16] = system: Rattus norvegicus; assay: Concentration of compound in rat blood after intravenous injection of 20 mg/kg benzyl-penicillin after 60 min; assay type: functional, organism-based; set-up: dose 20 mg/kg; how it was run: as §1
[17] = system: Rattus norvegicus; assay: Concentration of compound in rat liver after intravenous injection of 20 mg/kg benzyl-penicillin after 60 min; assay type: functional, organism-based; set-up: dose 20 mg/kg; how it was run: as §1
[18] = organism: Homo sapiens; assay: Pseudo first-order rate constant (K) for disappearance of compound from human whole blood; assay type: ADME, organism-based; how it was run: as §2
[19] = Half-life for disappearance of compound from rabbit whole blood; assay type: ADME, organism-based, Oryctolagus cuniculus; how it was run: as §2
[20] = organism: Rattus norvegicus; assay: Pseudo first-order rate constant (K) for disappearance of compound from rat whole blood; Compound was unstable; assay type: ADME, organism-based; how it was run: as §3
[21] = system: Rattus norvegicus; assay: Concentration of compound in rat brain after intravenous injection of 20 mg/kg benzyl-penicillin after 10 min; assay type: functional, organism-based; set-up: dose 20 mg/kg; how it was run: as §1
[22] = system: Rattus norvegicus; assay: Concentration of compound in rat blood after intravenous injection of 20 mg/kg benzyl-penicillin after 40 min; assay type: functional, organism-based; set-up: dose 20 mg/kg; how it was run: as §1
[23] = system: Rattus norvegicus; assay: Concentration of compound in rat kidney after intravenous injection of 20 mg/kg benzyl-penicillin after 40 min; assay type: functional, organism-based; set-up: dose 20 mg/kg; how it was run: as §1
[24] = system: Rattus norvegicus; assay: Concentration of compound in rat liver after intravenous injection of 20 mg/kg benzyl-penicillin after 3 min; assay type: functional, organism-based; set-up: dose 20 mg/kg; how it was run: as §1
[25] = system: Rattus norvegicus; assay: Concentration of compound in rat blood after intravenous injection of 20 mg/kg benzyl-penicillin after 1 min; assay type: functional, organism-based; set-up: dose 20 mg/kg; how it was run: as §1
[26] = system: Rattus norvegicus; assay: Concentration of compound in rat blood after intravenous injection of 20 mg/kg benzyl-penicillin after 3 min; assay type: functional, organism-based; set-up: dose 20 mg/kg; how it was run: as §1
[27] = Half-life for disappearance of compound from dog whole blood; assay type: ADME, organism-based, Canis lupus familiaris; how it was run: as §2
[28] = system: Rattus norvegicus; assay: Concentration of compound in rat brain after intravenous injection of 20 mg/kg benzyl-penicillin after 5 min; assay type: functional, organism-based; set-up: dose 20 mg/kg; how it was run: as §1
[29] = organism: Oryctolagus cuniculus; assay: Pseudo first-order rate constant (K) for disappearance of compound from rabbit whole blood; assay type: ADME, organism-based; how it was run: as §3
[30] = system: Rattus norvegicus; assay: Concentration of compound in rat brain after intravenous injection of 20 mg/kg benzyl-penicillin after 20 min; assay type: functional, organism-based; set-up: dose 20 mg/kg; how it was run: as §1
[31] = system: Rattus norvegicus; assay: Concentration of compound in rat lung after intravenous injection of 20 mg/kg benzyl-penicillin after 5 min; assay type: functional, organism-based; set-up: dose 20 mg/kg; how it was run: as §1
[32] = system: Rattus norvegicus; assay: Concentration of compound in rat kidney after intravenous injection of 20 mg/kg benzyl-penicillin after 1 min; assay type: functional, organism-based; set-up: dose 20 mg/kg; how it was run: as §1
[33] = system: Rattus norvegicus; assay: Concentration of compound in rat liver after intravenous injection of 20 mg/kg benzyl-penicillin after 5 min; assay type: functional, organism-based; set-up: dose 20 mg/kg; how it was run: as §1
[34] = system: Rattus norvegicus; assay: Concentration of compound in rat blood after intravenous injection of 20 mg/kg benzyl-penicillin after 5 min; assay type: functional, organism-based; set-up: dose 20 mg/kg; how it was run: as §1
[35] = system: Rattus norvegicus; assay: Concentration of compound in rat lung after intravenous injection of 20 mg/kg benzyl-penicillin after 40 min; assay type: functional, organism-based; set-up: dose 20 mg/kg; how it was run: as §1
[36] = system: Rattus norvegicus; assay: Concentration of compound in rat brain after intravenous injection of 20 mg/kg benzyl-penicillin after 40 min; assay type: functional, organism-based; set-up: dose 20 mg/kg; how it was run: as §1
[37] = system: Rattus norvegicus; assay: Concentration of compound in rat lung after intravenous injection of 20 mg/kg benzyl-penicillin after 3 min; assay type: functional, organism-based; set-up: dose 20 mg/kg; how it was run: as §1
[38] = organism: Canis familiaris; assay: Pseudo first-order rate constant (K) for disappearance of compound from dog whole blood; assay type: ADME, organism-based, Canis lupus familiaris; how it was run: as §2
[39] = system: Rattus norvegicus; assay: Concentration of compound in rat lung after intravenous injection of 20 mg/kg benzyl-penicillin after 60 min; assay type: functional, organism-based; set-up: dose 20 mg/kg; how it was run: as §1
[40] = system: Rattus norvegicus; assay: Concentration of compound in rat kidney after intravenous injection of 20 mg/kg benzyl-penicillin after 60 min; assay type: functional, organism-based; set-up: dose 20 mg/kg; how it was run: as §1
[41] = system: Rattus norvegicus; assay: Concentration of compound in rat liver after intravenous injection of 20 mg/kg benzyl-penicillin after 1 min; assay type: functional, organism-based; set-up: dose 20 mg/kg; how it was run: as §1
[42] = organism: Rattus norvegicus; assay: Pseudo first-order rate constant (K) for disappearance of compound from rat 10% brain homogenate; assay type: ADME; how it was run: as §3
[43] = Half-life for disappearance of compound from human whole blood; assay type: ADME, organism-based; how it was run: as §2
[44] = system: Rattus norvegicus; assay: Concentration of compound in rat blood after intravenous injection of 20 mg/kg benzyl-penicillin after 20 min; assay type: functional, organism-based; set-up: dose 20 mg/kg; how it was run: as §1
[45] = system: Rattus norvegicus; assay: Concentration of compound in rat kidney after intravenous injection of 20 mg/kg benzyl-penicillin after 10 min; assay type: functional, organism-based; set-up: dose 20 mg/kg; how it was run: as §1
[46] = system: Rattus norvegicus; assay: Concentration of compound in rat kidney after intravenous injection of 20 mg/kg benzyl-penicillin after 3 min; assay type: functional, organism-based; set-up: dose 20 mg/kg; how it was run: as §1
[47] = system: Rattus norvegicus; assay: Concentration of compound in rat kidney after intravenous injection of 20 mg/kg benzyl-penicillin after 20 min; assay type: functional, organism-based; set-up: dose 20 mg/kg; how it was run: as §1

CN1C=CCC(C(=O)OCCOC(=O)C2N3C(=O)C(NC(=O)Cc4ccccc4)C3SC2(C)C)=C1 (configuration not stated)
Concentration [1]: 54.6 µg/mL
Concentration [2]: 7.2 µg/mL
Concentration [3]: 8.8 µg/mL
Concentration [4]: 37.7 µg/mL
Concentration [5]: 11.4 µg/mL
Concentration [6]: 1.5 µg/mL
Concentration [7]: 4.7 µg/mL
Concentration [8]: 0.7 µg/mL
half-life [9]: 4 min
Concentration [10]: 24.5 µg/mL
K [11]: 0.174 min⁻¹
half-life [12]: 2.4 min
T1/2 [13]: Unstable
Concentration [14]: 5.6 µg/mL
Concentration [15]: 3.5 µg/mL
Concentration [16]: 0.3 µg/mL
Concentration [17]: 0.6 µg/mL
K [18]: 0.043 min⁻¹
half-life [19]: 0.8 min
K [20]: Unstable
Concentration [21]: 3.9 µg/mL
Concentration [22]: 0.7 µg/mL
Concentration [23]: 3.4 µg/mL
Concentration [24]: 10.9 µg/mL
Concentration [25]: 22.7 µg/mL
Concentration [26]: 9 µg/mL
half-life [27]: 4.1 min
Concentration [28]: 3.7 µg/mL
K [29]: 0.903 min⁻¹
Concentration [30]: 2.4 µg/mL
Concentration [31]: 31.2 µg/mL
Concentration [32]: 37.9 µg/mL
Concentration [33]: 12.6 µg/mL
Concentration [34]: 10.7 µg/mL
Concentration [35]: 5 µg/mL
Concentration [36]: 1.1 µg/mL
Concentration [37]: 32.4 µg/mL
K [38]: 0.168 min⁻¹
Concentration [39]: 2.8 µg/mL
Concentration [40]: 2.1 µg/mL
Concentration [41]: 11.1 µg/mL
K [42]: 0.296 min⁻¹
half-life [43]: 16.2 min
Concentration [44]: 1.9 µg/mL
Concentration [45]: 30.3 µg/mL
Concentration [46]: 56.4 µg/mL
Concentration [47]: 10.3 µg/mL
